We go through 1 compound from ChEMBL document CHEMBL3817762, “Monoacidic Inhibitors of the Kelch-like ECH-Associated Protein 1: Nuclear Factor Erythroid 2-Related Factor 2 (KEAP1:NRF2) Protein-Protein Interaction with High Cell Potency Identified by Fragment-Based Discovery” (J Med Chem, 2016).

What all share (type): ADME, organism-based
A short description of data set [1]: Systemic oral bioavailability in Han Wistar rat at 2 mg/kg after 24 hrs by LC-MS/MS analysis. The note with it: in vivo. The method in brief:
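Han Wistar rats (n=3) were dosed IV and PO in a crossover design with a two-day washout. Blood was sampled over 24 h and analysed by LC/MS/MS.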

The nature of data set [2]: Drug level in Han Wistar rat blood at 50 umol/kg, iv dosed up to 6 hrs infusions by LC-MS/MS analysis. Particulars: whole blood, read-out: Drug uptake. The method in brief:
(§1)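 Han Wistar rats (250-300 g, n=8/group) received the compound by IV infusion over 6 h at 10, 35 or 50 µmol/kg. Blood concentration was taken as the steady-state level over the 6 h infusion period.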

A short description of data set [3]: Drug level in Han Wistar rat blood at 10 umol/kg, iv dosed up to 6 hrs infusions by LC-MS/MS analysis. The note with it: whole blood, read-out: Drug uptake. The method in brief: as §1
Data set [4] in a line: Drug level in Han Wistar rat blood at 35 umol/kg, iv dosed up to 6 hrs infusions by LC-MS/MS analysis. Particulars: whole blood, read-out: Drug uptake. The method in brief: as §1

SMILES strings stand for the structures.

As usually defined, the bioavailability is dose-corrected exposure relative to a reference, in per cent. Lower therefore signals little systemic uptake. For `COc1cc([C@@H](CC(=O)O)c2ccc(C)c(CN3C[C@@H](C)Oc4ccccc4S3(=O)=O)c2)cc2nnn(C)c12`, the bioavailability in data set [1] amounted to 7%. Moreover, the concentration at 6 h in data set [2] turned out to be 1440 nM; in data set [3] it was 407 nM; in data set [4], 946 nM.
